Data on 30 compounds can be found in ChEMBL document CHEMBL4477237, “Structure-Based Design of β5c Selective Inhibitors of Human Constitutive Proteasomes” (J Med Chem, 2016).

Experiment [1] deals with T1, Proteasome Macropain subunit MB1 (Homo sapiens) (UniProt P28074).
T1 sequence (whole entry): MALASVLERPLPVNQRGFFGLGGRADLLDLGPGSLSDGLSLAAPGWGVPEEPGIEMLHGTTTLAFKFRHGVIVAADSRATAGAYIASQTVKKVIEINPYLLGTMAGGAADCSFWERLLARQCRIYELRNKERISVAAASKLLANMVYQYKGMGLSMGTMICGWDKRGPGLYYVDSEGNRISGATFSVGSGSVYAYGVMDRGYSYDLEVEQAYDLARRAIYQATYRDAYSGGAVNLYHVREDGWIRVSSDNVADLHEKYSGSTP
Kind of experiment: (§1) Inhibition of catalytic activity of constitutive proteasome 20s subunit beta5 in human Raji cells incubated for 1 hr by BODIPY(TMR)-NC-005-VS probe based competitive activity based protein profiling assay. The class given is cell-based.

For experiment [2], the target named is T2, Proteasome Macropain subunit MB1 (Homo sapiens, UniProt P28074).
T2 sequence (P28074 whole entry): T1 sequence (whole entry)
The description is as §1. The class given is cell-based.

Experiment [3] addresses Proteasome subunit beta type-8 (β5i, LMP7) (Homo sapiens) (UniProt P28062). Briefly: Inhibition of catalytic activity of immunoproteasome 20s subunit beta5 in human Raji cells incubated for 1 hr by BODIPY(TMR)-NC-005-VS probe based competitive activity based protein profiling assay.
The target in experiment [4] is Proteasome subunit beta type-9 (β1i, LMP2) (Homo sapiens) (UniProt P28065). Briefly: Inhibition of catalytic activity of immunoproteasome 20s subunit beta1 in human Raji cells incubated for 1 hr by Cy5-NC-001 probe based competitive activity based protein profiling assay.
For experiment [5], the target named is T3, Proteasome component C5 (Homo sapiens) (UniProt P20618).
T3 sequence (whole entry): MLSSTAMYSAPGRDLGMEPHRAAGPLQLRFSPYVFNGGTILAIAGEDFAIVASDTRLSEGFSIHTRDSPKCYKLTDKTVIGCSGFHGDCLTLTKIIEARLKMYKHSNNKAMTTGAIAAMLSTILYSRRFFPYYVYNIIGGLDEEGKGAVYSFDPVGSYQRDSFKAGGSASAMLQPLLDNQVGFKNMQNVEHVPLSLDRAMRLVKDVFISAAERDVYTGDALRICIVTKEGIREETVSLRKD
Briefly: Inhibition of catalytic activity of constitutive proteasome 20s subunit beta1 in human Raji cells incubated for 1 hr by Cy5-NC-001 probe based competitive activity based protein profiling assay. The class given is cell-based.

For experiment [6], the species on record is Homo sapiens. Briefly: Selectivity ratio of IC50 for immunoproteasome 20s subunit beta5 in human Raji cells to IC50 for constitutive proteasome 20s subunit beta5 in human Raji cells. The class given is cell-based. In a few lines:
(§2)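 Initial screen in Raji cell extracts. Inhibitor at 0.01, 0.1, 1.0 and 10.0 µM final for 1 h at 37 °C, then ABP cocktail 1 h. In-gel fluorescence of β5c/β5i bands normalized to mock-treated extract, giving residual activity. Run once. IC50s from this screen feed the β5i/β5c ratio.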

In experiment [7] the target is Proteasome subunit beta type-8 (β5i, LMP7) (Homo sapiens) (UniProt P28062). Briefly: Inhibition of catalytic activity of immunoproteasome 20s subunit beta5 in human Raji cells assessed as residual activity at 0.01 uM incubated for 1 hr by BODIPY(TMR)-NC-005-VS probe based competitive activity based protein profiling assay relative to control.
Experiment [8] deals with T1, Proteasome Macropain subunit MB1 (Homo sapiens). Briefly: Inhibition of catalytic activity of constitutive proteasome 20s subunit beta5 in human Raji cells assessed as residual activity at 0.01 uM incubated for 1 hr by BODIPY(TMR)-NC-005-VS probe based activity based protein profiling assay relative to control. The class given is cell-based. In a few lines: as §2
The target of experiment [9] is Proteasome Macropain subunit (Homo sapiens) (UniProt P49721). Briefly: Inhibition of catalytic activity of constitutive proteasome 20s subunit beta2 in human Raji cells incubated for 1 hr by BODIPY(FL)-LU-112 probe based competitive activity based protein profiling assay. The class given is cell-based.

Consider `C[C@H](NC(=O)[C@H](Cc1ccccc1)NC(=O)[C@H](CC1CCC(C2CCCCC2)CC1)NC(=O)[C@H](Cc1ccccc1)N=[N+]=[N-])C(=O)[C@@]1(C)CO1` (stereo partly specified), for which the pIC50(app) was 7.13 in [1], 4.78 in experiment [3], < 4 in [4] and < 4 in experiment [5]. Moreover, in [2], the IC50 – broadly, the midpoint of a concentration-inhibition curve – fell in the range of 20 to 74.7 nM.
With `CC(C)C[C@H](NC(=O)[C@H](Cc1ccccc1)NC(=O)[C@H](CCC1CCCCC1)NC(=O)[C@H](Cc1ccccc1)N=[N+]=[N-])C(=O)[C@@]1(C)CO1`, the IC50 in [2] was determined as 36 nM. Also, in experiment [6], the Ratio IC50 was found to be 1.
For `CC(C)C[C@H](NC(=O)[C@H](Cc1ccccc1)NC(=O)[C@H](Cc1ccc2ccccc2c1)NC(=O)[C@H](Cc1ccccc1)N=[N+]=[N-])C(=O)[C@@]1(C)CO1`, the Activity in [7] was 49%; in experiment [8], 14%. Moreover, in experiment [2], the IC50 was < 10 nM.
`CC(C)C[C@H](NC(=O)[C@H](Cc1ccccc1)NC(=O)[C@@H](NC(=O)[C@H](Cc1ccccc1)N=[N+]=[N-])C1CCCCC1)C(=O)[C@@]1(C)CO1` returned an IC50 in [2] of 33 nM. The Ratio IC50 in [6] was 2.
In experiment [2], `COc1ccc(C[C@H](NC(=O)[C@H](CC23CC4CC(CC(C4)C2)C3)NC(=O)CN2CCOCC2)C(=O)N[C@@H](CC(C)C)C(=O)[C@@]2(C)CO2)cc1` came in with an IC50 of 853 nM. In addition, in experiment [6], the Ratio IC50 stood at 1.
With `COc1ccc(C[C@H](NC(=O)[C@H](CC23CC4CC(CC(C4)C2)C3)NC(=O)CN2CCOCC2)C(=O)N[C@@H](C)C(=O)[C@@]2(C)CO2)cc1`, the half-maximal inhibitory concentration (IC50) in experiment [2] is 853 nM. In addition, the Ratio IC50 in experiment [6] was > 12.
`C[C@H](NC(=O)[C@H](Cc1ccccc1)NC(=O)[C@H](C[C@H]1CC[C@@H](C2CCCCC2)CC1)NC(=O)[C@H](Cc1ccccc1)N=[N+]=[N-])C(=O)[C@@]1(C)CO1`: in experiment [2], the IC50 was determined as 710 nM.
Consider `CC(C)C[C@H](NC(=O)[C@H](Cc1ccccc1)NC(=O)[C@H](CC1CCCC2CCCCC21)NC(=O)[C@H](Cc1ccccc1)N=[N+]=[N-])C(=O)[C@@]1(C)CO1` (stereo partly specified), for which the concentration for half-maximal inhibition (IC50) in experiment [2] is < 10 nM. Moreover, the Activity in experiment [8] is 40%. Besides, the Ratio IC50 in experiment [6] was > 1.5.
In the case of `C[C@H](NC(=O)[C@H](Cc1ccccc1)NC(=O)[C@H](Cc1ccc(-c2ccccc2)cc1)NC(=O)[C@H](Cc1ccccc1)N=[N+]=[N-])C(=O)[C@@]1(C)CO1`, the half-inhibitory concentration (IC50) in experiment [2] was < 10 nM. Also, the Ratio IC50 in experiment [6] was > 13.
Consider `C[C@H](NC(=O)[C@H](Cc1ccccc1)NC(=O)[C@H](CC1CCC(C2CCCCC2)CC1)NC(=O)CN1CCOCC1)C(=O)[C@@]1(C)CO1` (stereo partly specified), for which the half-maximal inhibitory concentration (IC50) in [2] turned out to be 1230 nM. In experiment [6], the Ratio IC50 was > 8.
Regarding `COc1ccc(C[C@H](NC(=O)[C@H](Cc2ccc3ccccc3c2)NC(=O)CN2CCOCC2)C(=O)N[C@@H](CC(C)C)C(=O)[C@@]2(C)CO2)cc1`, the Activity in experiment [7] was 23%; in experiment [8], 9%. Besides, the IC50 in experiment [2] was < 10 nM.
Consider `CC(C)C[C@H](NC(=O)[C@H](Cc1ccccc1)NC(=O)[C@H](Cc1cccc2ccccc12)NC(=O)[C@H](Cc1ccccc1)N=[N+]=[N-])C(=O)[C@@]1(C)CO1`, for which the Activity in [7] amounted to 28%; in experiment [8], 12%. Further, in [2], the IC50 was < 10 nM.
Consider `CC(C)C[C@H](NC(=O)[C@H](Cc1ccccc1)NC(=O)[C@H](Cc1ccc(-c2ccccc2)cc1)NC(=O)[C@H](Cc1ccccc1)N=[N+]=[N-])C(=O)[C@@]1(C)CO1`, for which the values for the Activity in [7] and in experiment [8] were 28% and 9%, respectively. Besides, the concentration for half-maximal inhibition (IC50) in experiment [2] is < 10 nM.
Consider `CC(C)C[C@H](NC(=O)[C@H](Cc1ccccc1)NC(=O)[C@H](CC1CCC(C2CCCCC2)CC1)NC(=O)[C@H](Cc1ccccc1)N=[N+]=[N-])C(=O)[C@@]1(C)CO1` (stereo partly specified), for which the pIC50(app) in experiment [1] was 7.77; in experiment [3] it was 6.36; in [4] it was < 4; in [5], < 4. In experiment [2], this compound gave an IC50 of 17 to 19 nM.
As for `COc1ccc(C[C@H](NC(=O)[C@H](Cc2ccc(-c3ccccc3)cc2)NC(=O)CN2CCOCC2)C(=O)N[C@@H](CC(C)C)C(=O)[C@@]2(C)CO2)cc1`, the Activity in experiment [7] came out at 44%; in experiment [8], 23%. Besides, the concentration for half-maximal inhibition (IC50) in experiment [2] was < 10 nM.
The compound `CC(C)C[C@H](NC(=O)[C@H](Cc1ccccc1)NC(=O)[C@H](CC(C)(C)C)NC(=O)[C@H](Cc1ccccc1)N=[N+]=[N-])C(=O)[C@@]1(C)CO1` registered a concentration for half-maximal inhibition (IC50) in experiment [2] of 18 nM. The Ratio IC50 in [6] came to 4.
Regarding `C[C@H](NC(=O)[C@H](Cc1ccccc1)NC(=O)[C@@H](NC(=O)[C@H](Cc1ccccc1)N=[N+]=[N-])[C@H](C)OC(C)(C)C)C(=O)[C@@]1(C)CO1`, the IC50 in [2] was > 10000 nM.
As for `CC(C)C[C@H](NC(=O)[C@H](Cc1ccccc1)NC(=O)[C@H](Cc1c[nH]c2ccccc12)NC(=O)[C@H](Cc1ccccc1)N=[N+]=[N-])C(=O)[C@@]1(C)CO1`, the Activity stood at 49% in experiment [7] and 16% in experiment [8]. In addition, the IC50 in [2] is < 10 nM.
Take `CC(C)C[C@H](NC(=O)[C@H](Cc1ccccc1)NC(=O)[C@H](Cc1ccccc1)NC(=O)[C@H](Cc1ccccc1)N=[N+]=[N-])C(=O)[C@@]1(C)CO1`: the pIC50(app) is 6.91 in experiment [4], < 4 in [5] and 7.18 in experiment [9].
`CC(C)C[C@H](NC(=O)[C@H](Cc1ccccc1)NC(=O)[C@H](CC1CC2CCC1C2)NC(=O)[C@H](Cc1ccccc1)N=[N+]=[N-])C(=O)[C@@]1(C)CO1` (stereo partly specified): the IC50 in experiment [2] was < 10 nM. In addition, the Activity in experiment [8] came to 24%. In [6], the Ratio IC50 was > 3.
For the compound `CC(C)C[C@H](NC(=O)[C@H](Cc1ccccc1)NC(=O)[C@H](CC1CCC2CCCCC2C1)NC(=O)[C@H](Cc1ccccc1)N=[N+]=[N-])C(=O)[C@@]1(C)CO1` (stereo partly specified), the half-inhibitory concentration (IC50) in experiment [2] was < 10 nM. In addition, in experiment [8], the Activity was 36%. The Ratio IC50 in [6] is > 2.5.
As to `C[C@H](NC(=O)[C@H](Cc1ccccc1)NC(=O)[C@H](C[C@H]1CC[C@H](c2ccccc2)CC1)NC(=O)[C@H](Cc1ccccc1)N=[N+]=[N-])C(=O)[C@@]1(C)CO1`, the IC50 in experiment [2] came to 3.8 nM. In addition, the Ratio IC50 in [6] was found to be 2250.
For the compound `CC(C)C[C@H](NC(=O)[C@H](Cc1ccccc1)NC(=O)[C@H](CC1CCCCC1)NC(=O)[C@H](Cc1ccccc1)N=[N+]=[N-])C(=O)[C@@]1(C)CO1`, the IC50 in experiment [2] is < 10 nM. Besides, the Ratio IC50 in [6] is > 5.
As for `CC(C)C[C@H](NC(=O)[C@H](Cc1ccccc1)NC(=O)[C@@H](NC(=O)[C@H](Cc1ccccc1)N=[N+]=[N-])c1ccccc1)C(=O)[C@@]1(C)CO1`, the Activity in [7] came to 56%; in experiment [8], 44%. The IC50 in experiment [2] is < 10 nM.
With `Cc1ccc(C[C@H](NC(=O)[C@H](Cc2ccccc2)N=[N+]=[N-])C(=O)N[C@@H](Cc2ccccc2)C(=O)N[C@@H](CC(C)C)C(=O)[C@@]2(C)CO2)cc1`, the Activity was determined as 15% in [7] and 6% in experiment [8]. Further, in experiment [2], the IC50 is < 10 nM.
On to `COc1ccc(C[C@H](NC(=O)[C@H](CC2CCCCC2)NC(=O)CN2CCOCC2)C(=O)N[C@@H](CC(C)C)C(=O)[C@@]2(C)CO2)cc1`, for which the IC50 in experiment [2] was 119 nM. The Ratio IC50 in experiment [6] was 2.
The matching figures for `C[C@H](NC(=O)[C@H](Cc1ccccc1)NC(=O)[C@H](C[C@H]1CC[C@@H](c2ccccc2)CC1)NC(=O)[C@H](Cc1ccccc1)N=[N+]=[N-])C(=O)[C@@]1(C)CO1`: 71 nM and 165.
Consider `CC1=C(C(=O)N[C@H](C)C(=O)N[C@@H](Cc2c[nH]c3ccccc23)C(=O)N[C@@H](CC2CCCCC2)C(=O)[C@@]2(C)CO2)Cc2ccccc21`, for which the IC50 in experiment [2] is > 1000 nM.
For `COc1ccc(C[C@H](NC(=O)[C@H](Cc2cccc3ccccc23)NC(=O)CN2CCOCC2)C(=O)N[C@@H](CC(C)C)C(=O)[C@@]2(C)CO2)cc1`, the Activity in experiment [7] turned out to be 36%; in [8] it was 30%. In addition, the concentration for half-maximal inhibition (IC50) in experiment [2] was < 10 nM.
Turning to `C[C@H](NC(=O)[C@H](Cc1ccccc1)NC(=O)[C@H](CC1CCCCC1)NC(=O)[C@H](Cc1ccccc1)N=[N+]=[N-])C(=O)[C@@]1(C)CO1`, in [2], the IC50 came to 57 nM. Also, the Ratio IC50 in [6] was > 175.
